In the library only some 5.2% were active in any assay of this set; here they are far more common.
M1 agonist: M1 muscarinic receptor agonism | CHO-M1 cells, Fluo-4 calcium fluorescence, agonist mode; hits give high values | B-score at 10 µM | hit rate 3% among 64,000 | AID 626;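 active means fluorescence rise, raw or as B-score row- and column-corrected plate score, outside the 99.7% band of its plate's samples, either direction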
WNV protease inh: inhibitors of West Nile virus NS2B-NS3 protease; WNV NS2B-NS3 protease, fluorogenic substrate Ex360/Em465; hits give low values; z-score (test concentration not listed); P06935; hit rate 0.18% among 65,000; in the data active means z-score below about -3
Target sequence (P06935 1371-1501 limits assumed): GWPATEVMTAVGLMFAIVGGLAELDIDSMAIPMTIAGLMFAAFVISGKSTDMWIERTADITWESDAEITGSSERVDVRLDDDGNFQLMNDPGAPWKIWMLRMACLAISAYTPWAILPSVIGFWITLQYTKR
Target sequence (P06935 1502-1679 limits assumed): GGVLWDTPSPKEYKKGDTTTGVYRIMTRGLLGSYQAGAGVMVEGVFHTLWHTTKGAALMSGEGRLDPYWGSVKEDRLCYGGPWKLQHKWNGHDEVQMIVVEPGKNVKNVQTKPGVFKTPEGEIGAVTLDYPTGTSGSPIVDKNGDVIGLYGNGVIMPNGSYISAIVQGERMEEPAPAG
M1 antag: antagonists of rat M1 muscarinic receptor; CHO-M1 cells, Fluo-4 calcium, ACh EC80 antagonist mode; hits give low values; B-score at 10 µM; hit rate 3.4% among 64,000; AID 628;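 active means calcium fluorescence response, raw or row-and-column corrected B-score, differing from the plate sample mean either way at a set confidence level, mostly lower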
AP complement: orthogonal test for alternative complement pathway inhibitors. Human serum alternative complement pathway, LPS-coated ELISA, C3 deposition; tested in compound mixtures. inhibition, % at 5 µM. hit rate 0.08% among 62,000;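 active means inhibition above 30% in each of the two pooled mixtures holding the compound, so the lower value exceeds 30%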
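Assay system: human serum alternative complement pathway, C3 deposition on LPS-coated wells; Dosing: 5 µM per compound in ten-compound mixtures; Detection: Anti-C3 ELISA, OD 450 nm; Buffer or medium: Mg2+-EGTA GVB++ buffer containing human serum at 1:15 dilution; Timing: 1 h at 37 °C; Replication: two different pools per compound.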
Ecoli tolC: blocks growth of E. coli BW25113 tolC mutant; OD615; growth inhibition, % at 10 µM (by protocol); hit rate 2.2% among 65,000; AID 573;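 active means growth inhibition at or above a cutoff equal to the mean over every tested compound plus 3 SD, cut at about 60% in these data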;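 further: growth measured after 20 h incubation at 37 °C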
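Test system: tolC-deleted E. coli BW25113 | Medium: LB with kanamycin 50 µg/mL | Compound dosing: Single concentration, 10 µM final per compound | Schedule: 37 °C, 20 h exposure | Measured by: OD at 615 nm | Evaluation: Percent growth inhibition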
E coli WT exp: blocks growth of wild type E. coli BW25113; hit rate 0.15% among 98,000; OD600 absorbance; growth inhibition, % at 100 µM; AID 710;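 active means growth inhibition above about 50% at one test dose, limit read from the data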;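 further: growth measured after 20 h incubation at 37 °C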
M1 antag conf: M1 muscarinic receptor (rat) antagonism, confirmed; CHO-M1 cells, Fluo-4 calcium, ACh EC80 antagonism; hits give low values; AID 677; shares compounds with M1 antag; hit rate 43% among 1,700; calcium response (max-min fluorescence) at 10 µM;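 active means calcium response below the same-plate mean of wells given acetylcholine alone at its 80%-effect dose, minus 3 SD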
mGluR4 antag: selectivity test for M1 antagonists: human mGluR4 receptor | shares compounds with M1 antag | CHO-mGluR4 calcium flux, Fluo-4 fluorescence, glutamate EC80; hits give low values | hit rate 0.9% among 1,700 | fluorescence response (max-min) at 10 µM | AID 678;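 active means fluorescence response below the plate's average for near-maximal glutamate wells, less 3 SD of those wells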;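 further: raw unnormalized fluorescence span taken in the window right after glutamate addition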
Of the large screens only hits and unclear results are named; the others gave an inactive call (follow-up assays come after a bar, where shown).

Oc1ccc(Cl)cc1CNc1ccc(Br)cn1	none
CCOC(=O)Nc1ccc2c(c1)N(C(=O)CCN1CCN(C)CC1)c1ccccc1S2	none (no result: M1 agonist, WNV protease inh, M1 antag, AP complement, Ecoli tolC)
Cc1ccc(S(=O)(=O)NC(CC(=O)N2CCc3ccccc32)c2ccco2)cc1 (stereo not given)	M1 antag -4.4 | M1 antag conf inactive | mGluR4 antag inactive
Cc1cccc(CS(=O)(=O)Cc2ccc(C(=O)NCc3cccnc3)o2)c1	M1 antag -18 | M1 antag conf inactive | mGluR4 antag inactive
COc1cc(NC(=O)CCCC(=O)OCC(F)(F)C(F)F)nc(OC)n1	none
CCOC(=O)CCc1c(C)c2ccc(OCC(=O)OC(C)C)cc2oc1=O	M1 antag -2.4 | M1 antag conf inactive | mGluR4 antag inactive
COc1nc(NC(C)=O)nc(C)c1Br	M1 antag -10 (no result: WNV protease inh) | M1 antag conf inactive | mGluR4 antag inactive
CCc1nnc(NC(=O)CSc2nnc(CSc3nc(C)cc(C)n3)n2CC)s1	none (no result: E coli WT exp)
CCCCn1c(SCC(=O)Nc2nnc(CC)s2)nc2ccccc2c1=O	M1 antag -7.8 | M1 antag conf inactive | mGluR4 antag inactive
CC1(C)Cc2c(C#N)c(N3CCN(C(=O)c4ccccc4)CC3)nc(Cc3ccccc3)c2CO1	none (no result: M1 agonist, WNV protease inh, M1 antag, AP complement, Ecoli tolC)
Cn1nnnc1SCC(=O)N1c2ccccc2Sc2ccc(Cl)cc21	M1 antag -2.7 | M1 antag conf 446 | mGluR4 antag inactive
CC(=O)C(=Nc1ccc(Cl)cc1Cl)NNc1cccc(Cl)c1	none (no result: M1 agonist, WNV protease inh, M1 antag, AP complement, Ecoli tolC)
CC1(C)Cc2c(C#N)c(SCc3ccccc3)nc(N3CCOCC3)c2CO1	none
CC1CCCCN1CCCNC(=O)C1CCN(c2nc3ccccc3o2)CC1 (stereo not given)	M1 antag -4.1 | M1 antag conf 67 | mGluR4 antag inactive
Cc1noc(C)c1C(=O)N1CCN(C(=O)c2sc3cc(Cl)ccc3c2Cl)CC1	M1 antag -3.99 | M1 antag conf inactive | mGluR4 antag inactive
CCCCOC1(c2ccccc2)NC(=S)NN=C1c1ccccc1 (stereo not given)	none (no result: M1 agonist, WNV protease inh, M1 antag, AP complement, Ecoli tolC)
Cc1cc(NC(=O)CN2CCN(Cc3ccccc3)CC2)nc2c1c(=O)oc1ccccc12	M1 antag -2.4 (no result: E coli WT exp) | M1 antag conf inactive | mGluR4 antag inactive
CCN(CC(N)=O)S(=O)(=O)c1ccc(Br)cc1	none
Clc1ccc(Nc2nc(NCCN3CCOCC3)nc(N3CCOCC3)n2)cc1	none
COc1cc(C)c(S(=O)(=O)n2nnc3ccccc32)cc1C	none (no result: M1 agonist, WNV protease inh, M1 antag, AP complement, Ecoli tolC)
CCN(CC)CCN1C(=O)C2C3c4ccccc4C(c4ccccc43)C2C1=O (stereo not given)	M1 antag -3.6 | M1 antag conf inactive | mGluR4 antag inactive
O=C(NC1CCCCCCC1)c1ccccc1O	M1 antag -2.2, Ecoli tolC 83 | M1 antag conf inactive | mGluR4 antag inactive
COc1ccc(-n2c(C)c3c(OC)cccc(=O)c3c2C)cc1	none (no result: M1 agonist, WNV protease inh, M1 antag, AP complement, Ecoli tolC)
CC(Oc1ccc(Cl)cc1Cl)C(=O)NCc1ccncc1 (stereo not given)	M1 antag -2.4 | M1 antag conf inactive | mGluR4 antag inactive
COCCn1c(SCc2ccc(C(=O)OC)o2)nnc1-c1c[nH]c2ccccc12	none
CSc1ccc(-c2nnn(Cc3ccc(C)cc3)n2)cc1	M1 antag -5.41 | M1 antag conf inactive | mGluR4 antag inactive
COc1cc(OC)c(NC(=O)CCNS(=O)(=O)c2cc(Br)cnc2N)cc1Cl	M1 antag -6.9 | M1 antag conf inactive | mGluR4 antag inactive
O=C(CSc1nnc(-c2ccccn2)n1Cc1ccccc1)N1CCCC1	none
CCn1c(CNC(=O)c2ccco2)nnc1SCC(=O)Nc1cc(C(F)(F)F)ccc1Cl	M1 antag -1.2 | M1 antag conf inactive | mGluR4 antag inactive
CC1CCN(C(=O)CSCC(=O)Nc2nc(-c3cccs3)cs2)CC1	none
O=C(CCNS(=O)(=O)c1cccc2nsnc12)N1CCN(c2ccccn2)CC1	M1 antag -2 | M1 antag conf 42 | mGluR4 antag inactive
COc1ccc(NC(=O)C2CCCN2S(=O)(=O)c2cccc3cccnc23)c(OC)c1 (stereo not given)	none
COc1ccc(OC)c(C(=O)COC(=O)c2ccc(C)o2)c1	none
Cc1c(NC(=O)Cn2ccc([N+](=O)[O-])n2)c(=O)n(-c2ccccc2)n1C	none (no result: M1 agonist, WNV protease inh, M1 antag, AP complement, Ecoli tolC)
Cc1ccc(NC(=O)NC(=O)CN2C(=O)NC3(CCCCCCC3)C2=O)c(C)c1	M1 antag -2.2 | M1 antag conf inactive | mGluR4 antag inactive
COc1ccc(C2(O)CCN(CCCCOc3ccccc3)CC2)cc1	M1 antag -2.6 | M1 antag conf 477 | mGluR4 antag inactive
O=C(NCCCN1CCCC1=O)Nc1ccc(F)c(Cl)c1	none (no result: M1 agonist, WNV protease inh, M1 antag, AP complement, Ecoli tolC)
Cc1cccc(C2Nc3ccccc3C(=O)N2CCc2ccccc2)n1 (stereo not given)	M1 antag -11 | M1 antag conf inactive | mGluR4 antag inactive
COc1cc(C(=O)NCc2nnc(SCC(=O)N3CCc4ccccc43)o2)cc(OC)c1OC	none
CCOC(=O)c1sc2ncnc(NCC(c3cccs3)N(C)C)c2c1C (stereo not given)	M1 antag -3.4 | M1 antag conf 496 | mGluR4 antag inactive
CCCOc1ccc(-c2nnc(-c3ccncc3)o2)cc1	M1 antag -2 | M1 antag conf inactive | mGluR4 antag inactive
CCOC(=O)c1cccc(NS(=O)(=O)c2ccc(NC(C)=O)cc2)c1	none (no result: M1 agonist, WNV protease inh, M1 antag, AP complement, Ecoli tolC)
CC(=O)Nc1ccc(S(=O)(=O)N2CCN(C34CC5CC(CC(C5)C3)C4)CC2)cc1	M1 antag -3.06 | M1 antag conf inactive | mGluR4 antag inactive
CCOc1ccccc1N1CCN(Cc2ccco2)CC1	none (no result: M1 agonist, WNV protease inh, M1 antag, AP complement, Ecoli tolC)
O=C(NCCN1CCCCC1)Nc1ccc(F)c(Cl)c1	M1 antag -2.8 | M1 antag conf inactive | mGluR4 antag inactive
COc1cc(NC(=O)C2CCCCC2)c(OC)cc1NC(=O)CCC(=O)NCc1ccco1	none
O=C(CCNC(=O)c1ccc(Br)o1)NCc1ccccn1	M1 antag -7.67 | M1 antag conf inactive | mGluR4 antag 144
Cc1ccc(S(=O)(=O)Nc2nsc(N)n2)cc1	M1 antag -2.9 | M1 antag conf inactive | mGluR4 antag inactive
CC(C)[N+](C)(CCOC(=O)C1c2ccccc2Oc2ccccc21)C(C)C	M1 antag -16 (no result: E coli WT exp) | M1 antag conf 19 | mGluR4 antag inactive
CCCCOc1ccc(C(=O)Nc2ccc(N3CCN(C(C)=O)CC3)cc2)cc1	none
Cc1cc(Cn2ccnc2)c(C)cc1Cn1ccnc1	M1 antag -2 | M1 antag conf inactive | mGluR4 antag inactive
